The test system of one data set is MDA-MB-435. Kind of data set: Cytotoxicity against human MDA-MB-435 cells after 72 hrs by MTT assay. The data set is classed as functional, cell-based. The essentials: (§1)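 Compounds dissolved in DMSO; cells seeded at 5 × 10^3 per well and treated after adherence with a range of concentrations for 72 h, with DMSO as negative control. MTT was added for 4 h at 37 °C in the dark, formazan dissolved in DMSO, and absorbance read. IC50 (μM) was calculated as the mean of three independent experiments.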
In general terms: Formazan colour is commonly taken as a measure of viable cells.

A further data set relates to A549. As to the kind of experiment: Cytotoxicity against human A549 cells after 72 hrs by MTT assay. The class given is functional, cell-based. As to conditions: A549, 72 h. In outline:
as §1

The test system of another data set is 4T1. As to the kind of experiment: Cytotoxicity against mouse 4T1 cells after 72 hrs by MTT assay. The data set is classed as functional, cell-based. The essentials:
as §1

Another data set relates to B16-F10. As to the kind of experiment: Cytotoxicity against mouse B16F10 cells after 72 hrs by MTT assay. The class given is functional, cell-based. The essentials:
as §1

For another data set, the system named is PC-3. Kind of data set: Cytotoxicity against human PC3 cells after 72 hrs by MTT assay. The data set is classed as functional, cell-based. In outline: as §1
A further data set deals with MCF7. Kind of data set: Cytotoxicity against human MCF7 cells after 72 hrs by MTT assay. The data set is classed as functional, cell-based. The essentials:
as §1

Another data set has as its system HCT-116. Kind of data set: Cytotoxicity against human HCT116 cells after 72 hrs by MTT assay. The class given is functional, cell-based. The essentials: as §1
The next data set has as its system CT26. Kind of data set: Cytotoxicity against mouse CT26 cells after 72 hrs by MTT assay. The class given is functional, cell-based. In outline: as §1
A further data set has as its system MCF-7 (Homo sapiens). Kind of data set: Cytotoxicity against human MCF-7 cells after 72 hrs by MTT assay. Conditions: MCF-7, 72 h.
For data set [1], the system named is Mus musculus. As to the kind of experiment: Toxicity in BALB/c mouse assessed as mortality at 120 umol/kg, po administered daily once for 12 days measured on day 8. As to conditions: in vivo, 288 h. The data set is classed as organism-based. The essentials: (§2)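 Male BALB/c mice aged 6-8 weeks, n = 6 per group, received 120 μmol/kg by gavage once daily for 12 days in 10% ethanol, with 10% ethanol alone as the control. Survival was followed over time, and mice were weighed at day 12 and then sacrificed. Small intestine was paraffin-embedded, cut into 5 μm sections, H&E-stained and examined by light microscopy. Student's t test was used.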

Data set [2] deals with Mus musculus. As to the kind of experiment: Toxicity in BALB/c mouse assessed as induction of small intestine damage at 120 umol/kg, po administered daily once for 12 days. The data set is classed as organism-based. As to conditions: in vivo, 288 h. The essentials:
as §2

In a further data set the test system is SW-620. As to the kind of experiment: Cytotoxicity against human SW620 cells after 72 hrs by MTT assay. As to conditions: sw-620. The class given is functional, cell-based. The essentials: as §1
The subject of data set [3] is Mus musculus. Kind of data set: Toxicity in BALB/c mouse assessed as mortality at 120 umol/kg, po administered daily once for 12 days. As to conditions: in vivo, 288 h. The class given is organism-based. The essentials:
as §2

Data set [4] in a line: Solubility of the compound in 100 gram of water. The data set is classed as physicochemical. Conditions: buffer. In outline: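 Water solubility was measured at 37 °C as the mass of compound dissolving in 100 g of H2O.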

Several values for one entry are separate records, joined by “and”; a condition that tells them apart may be missing. Equal values may be shown once. Bounds are passed on as bounds.

Broadly, the IC50 is the midpoint of a concentration-inhibition curve. Low readings indicate greater potency, high ones weaker potency.

With `COC(=O)C(/N=C/c1c(O)c(O)c(C(C)C)c2cc(C)c(-c3c(C)cc4c(C(C)C)c(O)c(O)c(/C=N/C(C(=O)OC)c5c[nH]c6ccccc56)c4c3O)c(O)c12)c1c[nH]c2ccccc12` (configuration not stated), the IC50 is over 40 µM in the data set on MDA-MB-435 (Homo sapiens, MDA-MB-435, 72 h); over 40 µM with A549; over 40 µM with 4T1 (Mus musculus, 4T1, 72 h); over 40 µM in the data set on B16-F10 (Mus musculus, B16-F10, 72 h); over 40 µM in the data set with PC-3 (Homo sapiens, PC-3, 72 h); over 40 µM in the data set with MCF7 (Homo sapiens, MCF7, 72 h). The 50% inhibitory concentration (IC50) in the data set on HCT-116 (Homo sapiens, HCT-116, 72 h) was over 40 µM; with CT26 (Mus musculus, CT26, 72 h) it was over 40 µM; in the data set on MCF-7 (Homo sapiens), over 40 µM.

Regarding `CO[C@@H](c1ccc([N+](=O)[O-])cc1)[C@H](CO)/N=C/c1c(O)c(O)c(C(C)C)c2cc(C)c(-c3c(C)cc4c(C(C)C)c(O)c(O)c(/C=N/[C@@H](CO)[C@@H](OC)c5ccc([N+](=O)[O-])cc5)c4c3O)c(O)c12`, the IC50 is over 40 µM in the data set on MDA-MB-435 (Homo sapiens, MDA-MB-435, 72 h); over 40 µM in the data set with A549; over 40 µM in the data set on 4T1 (Mus musculus, 4T1, 72 h); over 40 µM with B16-F10 (Mus musculus, B16-F10, 72 h); over 40 µM in the data set on PC-3 (Homo sapiens, PC-3, 72 h); over 40 µM in the data set with MCF7 (Homo sapiens, MCF7, 72 h). In addition, the concentration for half-maximal inhibition (IC50) with HCT-116 (Homo sapiens, HCT-116, 72 h) was 17.7 µM; with CT26 (Mus musculus, CT26, 72 h), over 40 µM; with MCF-7 (Homo sapiens), over 40 µM.

For `Cc1cc2c(C(C)C)c(O)c(O)c(/C=N/C3C(=O)N4[C@@H]3SC(C)(C)[C@@H]4C(=O)O)c2c(O)c1-c1c(C)cc2c(C(C)C)c(O)c(O)c(/C=N/C3C(=O)N4[C@@H]3SC(C)(C)[C@@H]4C(=O)O)c2c1O` (single isomer, unassigned), the IC50 in the data set on MDA-MB-435 (Homo sapiens, MDA-MB-435, 72 h) is over 40 µM; in the data set with A549 it was over 40 µM; in the data set on 4T1 (Mus musculus, 4T1, 72 h) it was over 40 µM; in the data set with B16-F10 (Mus musculus, B16-F10, 72 h), over 40 µM; in the data set on PC-3 (Homo sapiens, PC-3, 72 h) it was over 40 µM; in the data set with MCF7 (Homo sapiens, MCF7, 72 h), over 40 µM. The IC50 is over 40 µM in the data set with HCT-116 (Homo sapiens, HCT-116, 72 h); over 40 µM in the data set on CT26 (Mus musculus, CT26, 72 h); over 40 µM in the data set on MCF-7 (Homo sapiens).

`Cc1cc2c(C(C)C)c(O)c(O)c(C=O)c2c(O)c1-c1c(C)cc2c(C(C)C)c(O)c(O)c(C=O)c2c1O` [GOSSYPOL]: the values for the Activity entry in the data set with Mus musculus [1], in the data set on Mus musculus [2] and in the data set with Mus musculus [3] were “Toxic”, “Toxic” and “Non-toxic”, respectively. Besides, the IC50 was 11.8 µM and 33.2 µM with MDA-MB-435 (mda-mb-435); 17.2 µM with SW-620; 21.5 µM in the data set with 4T1 (4t1); 18.8 µM with 4T1 (Mus musculus, 4T1, 72 h); 5.54 µM and 18 µM with B16-F10 (b16-f10); 9.14 µM and 22.4 µM in the data set on PC-3 (pc-3). The IC50 is 12.6 µM with MCF7 (Homo sapiens, MCF7, 72 h); 21.6 µM with MCF7 (mcf7); 3.33 µM and 22 µM in the data set on HCT-116 (hct-116); 2.21 µM and 13.6 µM with CT26 (ct26); 12.6 µM in the data set on MCF-7 (Homo sapiens). In data set [4], this molecule returned a solubility of under 0.001 g.

The record behind these values is ChEMBL document CHEMBL1212914, “A novel water-soluble gossypol derivative increases chemotherapeutic sensitivity and promotes growth inhibition in colon cancer” (J Med Chem, 2010).
